The target of assay [1] is T1, PikCD50N-RhFRED (Streptomyces venezuelae, UniProt O87605, D50N).
T1 sequence (O87605 1-416 D50N): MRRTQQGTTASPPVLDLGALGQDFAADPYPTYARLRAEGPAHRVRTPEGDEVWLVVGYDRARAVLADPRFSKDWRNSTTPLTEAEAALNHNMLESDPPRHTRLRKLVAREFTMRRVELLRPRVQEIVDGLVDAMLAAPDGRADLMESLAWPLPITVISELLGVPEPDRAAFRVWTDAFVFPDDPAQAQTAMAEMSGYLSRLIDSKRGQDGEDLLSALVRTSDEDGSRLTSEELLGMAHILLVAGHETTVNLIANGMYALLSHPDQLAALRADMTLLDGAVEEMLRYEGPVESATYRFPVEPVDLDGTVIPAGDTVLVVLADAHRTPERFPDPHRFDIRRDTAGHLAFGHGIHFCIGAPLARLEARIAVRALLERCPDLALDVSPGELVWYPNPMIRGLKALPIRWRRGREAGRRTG
T1 sequence (Q8KU27 445-773 partner): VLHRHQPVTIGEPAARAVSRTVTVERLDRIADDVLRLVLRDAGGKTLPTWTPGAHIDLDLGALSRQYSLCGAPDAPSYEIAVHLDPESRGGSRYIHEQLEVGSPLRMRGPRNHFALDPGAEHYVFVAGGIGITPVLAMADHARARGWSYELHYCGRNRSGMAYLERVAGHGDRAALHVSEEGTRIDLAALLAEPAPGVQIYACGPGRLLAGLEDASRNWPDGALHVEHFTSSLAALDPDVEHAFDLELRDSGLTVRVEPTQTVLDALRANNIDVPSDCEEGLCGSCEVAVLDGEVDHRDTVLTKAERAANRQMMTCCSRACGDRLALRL
Description: PikCD50N-RhFRED analytical-scale enzymatic reactions. The note with it: for preferred site of hydroxylation (regioselectivity in words): PikCD50N-RhFRED; for hydroxylation by PikCD50N-RhFRED (result in words): 0.5 mol % enzyme (5 μM enzyme, 1 mM substrate). It counts as biochemical.

For assay [2], the target named is T1, PikCD50N-RhFRED. Description: Spectroscopic equilibrium substrate binding assay, PikCD50N-RhFRED.
In assay [3] the target is T2, PikCD50NH238A (Streptomyces venezuelae, UniProt O87605, D50N/H238A).
T2 sequence (O87605 1-416 D50N/H238A): T1 sequence (O87605 1-416 D50N)
T2 sequence (Q8KU27 445-773 partner): T1 sequence (Q8KU27 445-773 partner)
Briefly: Spectroscopic equilibrium substrate binding assay, PikCD50NH238A mutant.

Assay [4] relates to PikCD50N/H238A-RhFRED. Briefly: Total turnover number. The note with it: PikCD50N/H238A-RhFRED double mutant. It counts as biochemical. Summed up:
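Double mutant made by adding H238A to the PikCD50N-RhFRED fusion, to probe the H238 H-bond to the anchoring-group carbonyl. TTN is expressed relative to moles of enzyme.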

Broadly, the Kd is the free concentration of one partner at which half of the binding sites on the other are occupied at equilibrium, for simple one-to-one binding. For `CC[C@H]1OC(=O)[C@H](C)[C@@H](OC(=O)[C@H]2CCCN2C)[C@@H](C)C[C@@H](C)C(=O)/C=C/[C@H]1C` [12a], the “preferred site of hydroxylation (regioselectivity in words)” value in assay [1] is listed as “preferential C-10 hydroxylation”. For the same compound, the Kd turned out to be 47 ± 3 µM in assay [2] and 19 ± 1.3 µM in assay [3]. Further, the “TTN D50NH238A” value in assay [4] is reported as 542 ± 30.
For `CC[C@H]1OC(=O)[C@H](C)[C@@H](OC(=O)CCN(C)C)[C@@H](C)C[C@@H](C)C(=O)/C=C/[C@H]1C` [8b], the Kd in assay [2] was found to be 81 ± 15 µM; in assay [3] it was 161 ± 25 µM. Further, the “TTN D50NH238A” value in assay [4] amounted to 870 ± 38.
For the compound `CC[C@H]1OC(=O)[C@H](C)[C@@H](OC(=O)c2cccc(CN(C)C)c2)[C@@H](C)C[C@@H](C)C(=O)/C=C/[C@H]1C` [16b], in assay [1], the “hydroxylation by PikCD50N-RhFRED (result in words)” value (shortened to “hydroxylation by PikCD50N-RhFRED”) is “converted to monohydroxylated products” and the “preferred site of hydroxylation (regioselectivity in words)” value is “highly regioselective allylic hydroxylation at C-10”. In assay [4], the “TTN D50NH238A” value was found to be 922 ± 35.
For `CC[C@H]1OC(=O)[C@H](C)[C@@H](OC(=O)c2ccccc2CN(C)C)[C@@H](C)C[C@@H](C)C(=O)/C=C/[C@H]1C` [compound 14], in assay [1], the “hydroxylation by PikCD50N-RhFRED” value was “converted to monohydroxylated products” and the “preferred site of hydroxylation (regioselectivity in words)” value is “favor C-12 hydroxylation”. Moreover, the “TTN D50NH238A” value in assay [4] is 491 ± 26.
Take `CC[C@H]1OC(=O)[C@H](C)[C@@H](OC(=O)CCCN(C)C)[C@@H](C)C[C@@H](C)C(=O)/C=C/[C@H]1C` [compound 10]: the Kd worked out at 123 ± 14 µM in assay [2] and 168 ± 19 µM in assay [3]. Also, the “TTN D50NH238A” value in assay [4] amounted to 853 ± 38.
`CC[C@H]1OC(=O)[C@H](C)[C@@H](OC(=O)[C@@H]2CCCN2C)[C@@H](C)C[C@@H](C)C(=O)/C=C/[C@H]1C` [12b]: the “preferred site of hydroxylation (regioselectivity in words)” value in assay [1] is reported as “preferential C-10 hydroxylation”. Moreover, the Kd in assay [2] turned out to be 28 ± 5.4 µM; in assay [3], 21 ± 0.7 µM. In assay [4], the “TTN D50NH238A” value is listed as 538 ± 20.
Turning to `CC[C@H]1OC(=O)[C@H](C)[C@@H](OC(=O)c2ccc(CN(C)C)cc2)[C@@H](C)C[C@@H](C)C(=O)/C=C/[C@H]1C` [16a], in assay [1], the “hydroxylation by PikCD50N-RhFRED” value was “converted to monohydroxylated products” and the “preferred site of hydroxylation (regioselectivity in words)” value was “highly regioselective allylic hydroxylation at C-10”. For the same compound, the “TTN D50NH238A” value in assay [4] worked out at 816 ± 33.

The record behind these values is publication PMC4012894 (Journal of the American Chemical Society, 2014).
